Screening data (PubChem BioAssay)
SENP1 FRET inh – inhibitors of human SENP1 SUMO protease catalytic domain; Q9P0U3; recombinant SENP1 catalytic domain, CyPet-SUMO1-YPet FRET cleavage; inhibition, % at 10 µM; 360,000 tested, 0.21% active; AID 624204;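 active = inhibition at least 30% at 10 µM, raw YFP signal under a set limit, fluorescence ratio 0.5 to 1.5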;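 note: 0% = enzyme with DMSO and 100% = no enzyme wells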
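Material – human SENP1 catalytic domain · Input – SENP1 enzyme, 20 pM final · Compound dosing – single concentration of 10 µM compound, 0.5% DMSO final · Timing – enzyme reaction for 50 min at room temperature, dark · Measured by – FRET fluorescence in CFP and YFP emission channels · Control set – no-enzyme wells low, DMSO-plus-enzyme wells high control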
GRIN3A LBD mod – modulators (binders) of human NR3A ligand-binding domain; NR3A LBD differential scanning fluorimetry, Tm shift; 0% = protein alone, 100% = glycine-bound protein; Tm shift relative to glycine control, % at 25 µM; 340,000 tested, 2.5% active; AID 1259313;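 active = melting temperature shift of at least 10% of the positive control shift, at one fixed dose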
MPTP inh – permeability transition pore inhibition; inhibition, % at 10 µM; AID 602449; 360,000 tested, 1.4% active; isolated mouse mitochondria, Ca2+ swelling absorbance, 30 min;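 active = inhibition of 50% or more, scaled per plate between neutral and stimulator controls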;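 note: 0% = DMSO wells given calcium and 100% = 1 mM EGTA wells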
EBI2 block – blocks human EBI2 receptor beta-arrestin signaling; P32249; EBI2 beta-arrestin recruitment, luminescence, 7a,25-OHC stimulated; inhibition, % at 5 µM; 360,000 tested, 0.81% active; AID 651636; in the data active = inhibition above about 38%;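 note: enzyme fragment complementation signal reports receptor beta-arrestin coupling in cells; 0% = agonist plus DMSO wells and 100% = wells without agonist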
Target sequence (P32249 whole entry, looked up, the tested form may be a part): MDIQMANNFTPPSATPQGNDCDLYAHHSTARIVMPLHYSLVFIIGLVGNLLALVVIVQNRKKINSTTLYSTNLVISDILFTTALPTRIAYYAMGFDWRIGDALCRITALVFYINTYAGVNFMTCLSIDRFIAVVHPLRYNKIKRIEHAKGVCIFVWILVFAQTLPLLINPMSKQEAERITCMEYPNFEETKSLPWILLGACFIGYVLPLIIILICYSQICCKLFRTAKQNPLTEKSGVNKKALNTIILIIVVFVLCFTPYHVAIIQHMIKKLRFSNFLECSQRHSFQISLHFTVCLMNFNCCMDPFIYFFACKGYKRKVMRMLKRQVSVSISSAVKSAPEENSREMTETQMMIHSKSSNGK
SENP1 inh conf – confirmation of human SENP1 SUMO protease inhibitors; recombinant SENP1, CyPet-SUMO1-YPet FRET cleavage; shares compounds with SENP1 FRET inh; AID 651678; 520 tested, 34% active; inhibition, % at 10 µM; in the data active = inhibition mostly above about 35%, no sharp cut-off; inactive = mostly below about 32%;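 note: 0% = enzyme with DMSO and 100% = no enzyme control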
SENP1 kin conf – SENP1 (human) inhibition, kinetic confirmation. shares compounds with SENP1 FRET inh. recombinant SENP1, CyPet-SUMO1-YPet FRET kinetic cleavage. inhibition, % at 10 µM. 520 tested, 26% active. AID 651690; in the data active = inhibition mostly above about 32%, no sharp cut-off; inactive = mostly below about 29%;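 note: 0% = DMSO with enzyme and 100% = no enzyme substrate only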
Active calls of the source: *; x = no result shown; ! = not active in a repeat. Most compounds without a hit are left out; they make up all but 4.4% or so of the library.

SMILES | SENP1 FRET inh | GRIN3A LBD mod | MPTP inh | EBI2 block | SENP1 inh conf | SENP1 kin conf
CC1(C)CC(=O)C(N=Nc2ccc(-c3ccccc3)cc2)=C(O)C1 | 63* | 1 | 2 | 7 | 17 | 5
COc1ccc(-c2c(Sc3ccccc3)c3cc(-c4ccc(OC)c(F)c4)ccc3n2C)cc1 | 30* | x | 0 | 4 | -35 | 4
O=C(c1cc2c(s1)CCCC2)N1CCN(c2ccccc2)CC1 | -1 | 1 | -2 | 1 | x | x
Brc1cc(Br)c2nc3c(cc2c1)CCC3 | 33* | 2 | -1 | -9 | 3 | 7
Cc1ccccc1-c1nc(CN2CCC(C(=O)NC3CCCCC3)CC2)c(C)o1 | 1 | -3 | -1 | -5 | x | x
O=C(Nc1ccccc1)c1ccc(-c2ccccc2C(F)(F)F)o1 | 1 | -3 | 2 | -19 | x | x
COc1ccc(OC)c(C(=O)NC(CC(N)=O)c2ccc(NCCN3CCCCC3)c([N+](=O)[O-])c2)c1 (centres undefined) | 4 | -3 | 0 | 9 | x | x
CCOc1ccc(/C=C/C(=O)c2ccccc2)cc1 | -6 | -34 | 0 | 10 | x | x
C#CCn1c(=NC(=O)c2ccc(S(=O)(=O)N3CCc4ccccc4C3)cc2)sc2cc(S(N)(=O)=O)ccc21 | -1 | -4 | 1 | -2 | x | x
O=C(NC(Cc1c[nH]c2ccccc12)c1nnc2n1CCCCC2)c1ccccc1 (centres undefined) | 1 | 1 | -2 | -4 | x | x
Cn1c(=O)c2c(nc(N/N=C/c3ccc(OC(=O)c4ccco4)cc3)n2Cc2ccc(F)cc2)n(C)c1=O | 2 | 0 | 2 | 19 | x | x
Cc1cc(O)ccc1N1C(=O)c2cccc3cc([N+](=O)[O-])cc(c23)C1=O | 36* | 0 | -1 | -12 | 13 | 6
Cc1cccc(C(=O)NNC(=O)CSc2nnc(C3CC3)n2C)c1 | 1 | 0 | 1 | 2 | x | x
CNC(=O)c1cc2c(s1)-c1ccccc1CC2 | 1 | 0 | 1 | -9 | x | x
CCOc1cc(/C=C2\SC(=O)N=C2N)ccc1O | 31* | 1 | -1 | -1 | 61* | 46*
COC(=O)c1c(NC(=O)c2ccccc2)sc(C(=O)c2ccccc2)c1C | 43* | -1 | -6 | 27 | 24* | 34*
Cc1cc(C(=O)COc2cccnc2[N+](=O)[O-])c(C)n1Cc1cccs1 | -4 | -3 | -3 | 1 | x | x
C/C(=N\O)c1ccc(N2C(=O)C3CC=C(Cl)CC3C2=O)cc1 (centres undefined) | 0 | 2 | 0 | -1 | x | x
Cc1cccc(-c2noc(-c3cc4ccccc4oc3=O)n2)c1 | 51* | 0 | 2 | -1 | 0 | 6
NC1=NC(=O)CC(C(=O)Nc2cccc3ccccc23)S1 (centres undefined) | 1 | 0 | 0 | -1 | x | x
Cc1c(NC(=O)COC(=O)c2ccccc2O)c(=O)n(-c2ccccc2)n1C | -1 | x | 0 | 5 | x | x
O=C(O)Cn1c(O)c(C2=c3ccccc3=NC2=O)sc1=O | 66* | 3 | -1 | -19 | 67* | 36*
N#CCSc1ccccc1NC(=O)COC(=O)CCNC(=O)c1ccc([N+](=O)[O-])cc1 | 32* | 1 | 0 | -16 | 8 | 6
COc1ccc(NC(=O)CS(=O)(=O)Cc2ccccc2)c([N+](=O)[O-])c1 | 3 | 5 | -1 | -11 | x | x
COc1cc(/C=C2\C(=O)ON=C2c2ccc(Cl)cc2)ccc1O | x | -20 | x | x | x | x
SMILES | SENP1 FRET inh | GRIN3A LBD mod | MPTP inh | EBI2 block | SENP1 inh conf | SENP1 kin conf
Cc1nc2ccc(S(=O)(=O)N(C)CC(=O)NCc3ccc(N(C)C)cc3)cc2s1 | 56* | 1 | -1 | 5 | 15 | 15
Cc1sc(-c2ccccn2)nc1OC(=O)c1ccc(F)cc1F | 51* | -1 | -1 | -60 | 50* | 69*
COc1ccc(-c2ccccc2C2=CC(=O)CC(C)(C)C2=O)cc1 | 33* | x | -2 | 3 | -2 | 1
COc1ccc(CNC(=O)[C@@H](NC(=O)C2CCN(S(=O)(=O)c3ccccc3)CC2)C(C)C)cc1 | 0 | -2 | -2 | 4 | x | x
CCn1c(SCC(=O)N/N=C(\C)c2ccco2)nnc1-c1ccccc1 | 0 | 1 | -1 | -6 | x | x
O=CNc1ccc2c(c1)Cc1cc([N+](=O)[O-])ccc1-2 | 48* | -5 | 0 | -5 | 27 | 20
CCc1nnc(NC(=O)CCN2C(=O)/C(=C/c3cc(OC)c(OC)c(OC)c3)SC2=S)s1 | 48* | 2 | 2 | 8 | 39* | 29
CN1C[C@H](C(=O)N[C@]2(C)O[C@@]3(O)[C@@H]4CCCN4C(=O)[C@H](Cc4ccccc4)N3C2=O)CC2c3cccc4[nH]cc(c34)C[C@H]21 (some centres undefined) | 34*! | -2 | -1 | -1 | -6 | -2
